Activity calls are given as the source filed them.

The source of these data is ChEMBL document CHEMBL1932985, “Identification of biaryl sulfone derivatives as antagonists of the histamine H₃ receptor: discovery of (R)-1-(2-(4'-(3-methoxypropylsulfonyl)biphenyl-4-yl)ethyl)-2-methylpyrrolidine (APD916)” (Bioorg Med Chem Lett, 2012).

The target in series [1] is Histamine H3 receptor (Rattus norvegicus, UniProt Q9QYN8). Description: Displacement of N-[3H]-methylhistamine from histamine H3 receptor in rat cortex membranes. It counts as cell membranes, Membrane.
Series [2] addresses hERG (KCNH2) (Homo sapiens, UniProt Q12809). Nature of the series: Inhibition of human ERG at 3 uM by patch-clamp assay. (Patch clamp records ionic current or voltage across a cell membrane.)
In series [3] the target is Voltage-gated inwardly rectifying potassium channel KCNH2 (Homo sapiens, UniProt Q12809). Description: Inhibition of human ERG by patch-clamp assay.
Series [4] deals with Rattus norvegicus. Description: Inhibition of RAMH-induced dipsogenia in po dosed Sprague-Dawley rat administered 30 mins prior to RAMH challenge measured up to 20 mins. The class given is functional. The following applies: read-out: MED. The method in brief:
(§1)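 Rats given compound orally 0.5 h (or, for duration of action, at selected times up to 6 h) before RAMH 10 mg/kg SC; water consumed over 20 min measured. Screening doses 1 or 0.3 mg/kg PO, also 0.1 mg/kg; duration study at 0.6 mg/kg PO. MED = minimum dose fully inhibiting drinking; means ± SEM.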

Series [5] can be described thus: Tmax in Sprague-Dawley rat at 10 mg/kg, po and iv by LC-MS/MS analysis. The class given is ADME, organism-based. Also on record: dose 10 mg/kg, route oral. As to conditions: in vivo. An outline of the steps:
(§2)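 Rats were given the compound both IV and PO in a routine PK study. Tmax came from the PO arm and Vss from the IV arm.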

The nature of series [6]: Cmax in Sprague-Dawley rat plasma at 10 mg/kg, po and iv by LC-MS/MS analysis. It counts as ADME, organism-based. On the set-up: dose 10 mg/kg, route oral. An outline of the steps:
(§3)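 Rat PK after IV and PO dosing; plasma Cmax, Tmax, IV half-life and Vss determined; oral bioavailability from AUCpo/AUCiv. Metabolite exposure determined after a 3 mg/kg PO parent dose.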

Series [7] can be described thus: Half life in Sprague-Dawley rat at 10 mg/kg, iv by LC-MS/MS analysis. As to conditions: in vivo. On the set-up: dose 10 mg/kg, route intravenous. The class given is ADME, organism-based. An outline of the steps: as §3
In series [8] the test system is Rattus norvegicus. Nature of the series: Volume of distribution at steady state in Sprague-Dawley rat at 10 mg/kg, po and iv by LC-MS/MS analysis. The class given is ADME, organism-based. Also on record: dose 10 mg/kg, route oral. As to conditions: in vivo. The method in brief:
as §2

Series [9] is described as follows: Oral bioavailability in Sprague-Dawley rat at 10 mg/kg by LC-MS/MS analysis. The class given is ADME, organism-based. The following applies: in vivo. An outline of the steps: as §3
Series [10] in a line: Ratio of drug level in brain to plasma in Sprague-Dawley rat at 10 mg/kg, po and iv after 0.75 to 3 hrs by LC-MS/MS analysis. It counts as ADME, organism-based. On the set-up: dose 10 mg/kg, route oral. The following applies: read-out: BPR. An outline of the steps:
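Brain (µg/mg) and plasma (µg/mL) levels were measured after oral dosing, with three rats per time point. The b/p ratio was the mean of the nine individual ratios.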

In series [11] the test system is Rattus norvegicus. Nature of the series: Inhibition of RAMH-induced dipsogenia in Sprague-Dawley rat at 0.6 mg/kg, po administered 6 hrs prior to RAMH challenge measured up to 20 mins. The class given is functional. An outline of the steps:
as §1

A short description of series [12]: Solubility of the compound in water. It counts as physicochemical.
Series [13] deals with Rattus norvegicus. Description: Inhibition of RAMH-induced dipsogenia in Sprague-Dawley rat at 0.1 mg/kg, po administered 30 mins prior to RAMH challenge measured up to 20 mins. It counts as functional, organism-based. Also on record: dose 0.1 mg/kg. An outline of the steps:
as §1

For series [14], the system named is Rattus norvegicus. Nature of the series: Inhibition of RAMH-induced dipsogenia in Sprague-Dawley rat at 0.6 mg/kg, po administered 30 mins prior to RAMH challenge measured up to 20 mins. It counts as functional, organism-based. Also on record: dose 0.6 mg/kg. An outline of the steps: as §1
Series [15] has as its system Rattus norvegicus. Description: Inhibition of RAMH-induced dipsogenia in Sprague-Dawley rat at 0.6 mg/kg, po administered 1 hr prior to RAMH challenge measured up to 20 mins. The class given is functional, organism-based. On the set-up: dose 0.6 mg/kg. An outline of the steps: as §1
The nature of series [16]: Tmax in Sprague-Dawley rat at 3 mg/kg, po and iv by LC-MS/MS analysis. On the set-up: dose 3 mg/kg, route oral. It counts as ADME, organism-based. As to conditions: in vivo. An outline of the steps:
as §2

Series [17] concerns Rattus norvegicus. Description: Tmax in Sprague-Dawley rat assessed as (R)-3-(4'-(2-(2-methylpyrrolidin-1-yl)ethyl)biphenyl-4-ylsulfonyl)propan-1-ol level at 3 mg/kg, po and iv by LC-MS/MS analysis. It counts as ADME, organism-based. Also on record: dose 3 mg/kg, route oral. As to conditions: in vivo. An outline of the steps:
(§4)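 Exposure to the hydroxylated metabolite was measured after the propyl parent was given to rats at 3 mg/kg PO. Brain (µg/mg) and plasma (µg/mL) levels were taken at 3 time points, and the ratio was the mean.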

Series [18] can be described thus: Cmax in Sprague-Dawley rat plasma at 3 mg/kg, po and iv by LC-MS/MS analysis. It counts as ADME, organism-based. On the set-up: dose 3 mg/kg, route oral. An outline of the steps:
as §3

Series [19] relates to Plasma. Description: Cmax in Sprague-Dawley rat plasma assessed as (R)-3-(4'-(2-(2-methylpyrrolidin-1-yl)ethyl)biphenyl-4-ylsulfonyl)propan-1-ol level at 3 mg/kg, po and iv by LC-MS/MS analysis. The class given is ADME, organism-based. On the set-up: dose 3 mg/kg, route oral. As to conditions: in vivo. The method in brief:
as §3

Series [20] in a line: Half life in Sprague-Dawley rat at 3 mg/kg, iv by LC-MS/MS analysis. The class given is ADME, organism-based. On the set-up: dose 3 mg/kg, route intravenous. As to conditions: in vivo. An outline of the steps: as §3
In series [21] the test system is Rattus norvegicus. Nature of the series: Volume of distribution at steady state in Sprague-Dawley rat at 3 mg/kg, po and iv by LC-MS/MS analysis. It counts as ADME, organism-based. Also on record: dose 3 mg/kg, route oral. The following applies: in vivo. An outline of the steps:
as §2

Series [22] in a line: Oral bioavailability in Sprague-Dawley rat at 3 mg/kg by LC-MS/MS analysis. It counts as ADME, organism-based. The following applies: in vivo. The method in brief: as §3
A short description of series [23]: Ratio of (R)-3-(4'-(2-(2-methylpyrrolidin-1-yl)ethyl)biphenyl-4-ylsulfonyl)propan-1-ol level in brain to plasma in Sprague-Dawley rat at 3 mg/kg, po and iv after 0.75 to 3 hrs by LC-MS/MS analysis. It counts as ADME, organism-based. On the set-up: dose 3 mg/kg, route oral. The method in brief:
as §4

Histamine H3 receptor, sequence (Q9QYN8 whole entry): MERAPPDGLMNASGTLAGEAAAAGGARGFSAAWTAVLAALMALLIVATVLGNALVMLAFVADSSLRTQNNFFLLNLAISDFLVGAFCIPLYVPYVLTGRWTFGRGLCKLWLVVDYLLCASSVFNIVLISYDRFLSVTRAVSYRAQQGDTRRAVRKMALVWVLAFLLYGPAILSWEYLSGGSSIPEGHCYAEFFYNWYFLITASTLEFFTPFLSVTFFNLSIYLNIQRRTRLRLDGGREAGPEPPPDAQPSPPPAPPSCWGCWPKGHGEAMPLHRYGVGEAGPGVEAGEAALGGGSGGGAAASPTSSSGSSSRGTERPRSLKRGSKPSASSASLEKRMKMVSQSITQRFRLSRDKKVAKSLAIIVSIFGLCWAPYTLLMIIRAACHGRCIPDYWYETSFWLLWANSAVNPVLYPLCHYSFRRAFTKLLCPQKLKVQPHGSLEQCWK
hERG (KCNH2), sequence (Q12809 whole entry): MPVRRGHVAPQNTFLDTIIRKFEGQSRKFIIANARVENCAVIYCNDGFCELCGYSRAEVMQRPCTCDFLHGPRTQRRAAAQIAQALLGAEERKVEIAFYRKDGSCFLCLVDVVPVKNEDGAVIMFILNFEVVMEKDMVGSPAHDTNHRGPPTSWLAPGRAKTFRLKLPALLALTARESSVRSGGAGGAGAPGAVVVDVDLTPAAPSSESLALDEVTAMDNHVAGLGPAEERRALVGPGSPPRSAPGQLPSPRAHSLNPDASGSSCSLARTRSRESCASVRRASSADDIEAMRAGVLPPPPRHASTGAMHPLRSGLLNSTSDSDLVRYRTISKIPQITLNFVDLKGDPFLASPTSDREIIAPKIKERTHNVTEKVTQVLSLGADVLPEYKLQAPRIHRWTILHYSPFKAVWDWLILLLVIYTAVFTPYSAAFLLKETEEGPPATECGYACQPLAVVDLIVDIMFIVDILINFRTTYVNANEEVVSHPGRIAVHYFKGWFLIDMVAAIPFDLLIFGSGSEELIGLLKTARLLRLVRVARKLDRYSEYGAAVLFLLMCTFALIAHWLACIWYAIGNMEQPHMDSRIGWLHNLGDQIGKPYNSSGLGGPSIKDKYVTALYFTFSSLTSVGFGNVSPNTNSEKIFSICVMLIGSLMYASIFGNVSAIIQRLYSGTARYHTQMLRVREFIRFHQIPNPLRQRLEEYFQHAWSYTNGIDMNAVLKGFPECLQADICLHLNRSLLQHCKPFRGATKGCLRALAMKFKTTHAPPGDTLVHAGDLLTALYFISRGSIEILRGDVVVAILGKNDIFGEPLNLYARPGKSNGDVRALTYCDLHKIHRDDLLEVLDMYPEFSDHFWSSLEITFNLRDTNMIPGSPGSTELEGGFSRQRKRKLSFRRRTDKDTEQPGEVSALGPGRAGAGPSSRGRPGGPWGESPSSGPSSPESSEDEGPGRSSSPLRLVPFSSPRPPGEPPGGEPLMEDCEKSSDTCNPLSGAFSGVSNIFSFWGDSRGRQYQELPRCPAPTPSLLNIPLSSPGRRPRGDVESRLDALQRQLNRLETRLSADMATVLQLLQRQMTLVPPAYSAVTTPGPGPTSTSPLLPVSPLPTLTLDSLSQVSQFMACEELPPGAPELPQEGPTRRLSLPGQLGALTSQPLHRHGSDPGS
Voltage-gated inwardly rectifying potassium channel KCNH2, sequence (Q12809 whole entry): as above

What is called Ki is a measure of affinity in units of concentration, obtained from inhibition or displacement. One may read the inhibition as the percentage by which the read-out fell short of the control. As a reminder, the IC50 is the concentration at which inhibition is half-maximal. Read a high IC50 as lower potency. For orientation: Tmax means the time from dosing to the highest level. A word on the Cmax: it is the highest concentration seen after dosing. What is called half-life is the time needed for the level to fall by half in the phase considered. One may read the bioavailability as the share of a dose that reaches the circulation, judged against a reference dose that is usually intravenous. Usually inhibition in vivo stands for the drop in the measured response relative to a control, in per cent. Read a high inhibition in vivo as a response far below the control. Compound `COCCS(=O)(=O)c1ccc(-c2ccc(CCN3CCC[C@H]3C)cc2)cc1` [listing 1 of 2 here] yielded a Ki in series [1] of 1.4 nM. In series [2], this compound returned an inhibition at 3 µM of 29%. Half-maximal inhibition in series [3] (IC50) required 7400 nM. Moreover, in [4], the minimal effective dose was determined as 0.3 mg/kg. For the same compound, the Tmax in series [5] stood at 18 min. In [6], the Cmax came out at 184 ng/mL. This compound also had a half-life in [7] of 42 min. Also, in series [8], the Vdss amounted to 7.6 L/kg. The same compound came in with a bioavailability in series [9] of 68.5%. Also, in series [10], the Kp was found to be 1.73. Further, in series [11], the inhibition in vivo at 0.6 mg/kg is < 20%.

As a reminder, the solubility is the dissolved amount per volume that the medium holds. A lower solubility goes with a poorly soluble substance. With `COCCCS(=O)(=O)c1ccc(-c2ccc(CCN3CCC[C@H]3C)cc2)cc1.O=C(O)CC(O)(CC(=O)O)C(=O)O`, the solubility in [12] is > 150 mg/mL.

Turning to `COCCS(=O)(=O)c1ccc(-c2ccc(CCN3CCC[C@H]3C)cc2)cc1.Cl`, the solubility in [12] was > 30 mg/mL.

As to `COCCS(=O)(=O)c1ccc(-c2ccc(CCN3CCC[C@@H]3C)cc2)cc1`, in [1], the Ki came to 13.2 nM.

As to `C[C@@H]1CCCN1CCc1ccc(-c2ccc(S(=O)(=O)C3CCOCC3)cc2)cc1`, the affinity in series [1] corresponds to a Ki of 1.1 nM. Moreover, the minimal effective dose in series [4] was determined as 1 mg/kg.

Take `COCCS(=O)(=O)c1ccc(-c2ccc(CCN3CCC[C@H]3C)cc2)cc1` [listing 2 of 2 here]: the inhibition entry in [13] is “inactive”. For the same compound, the inhibition entry in series [14] and in series [15] was “Active” in each case.

Compound `C[C@@H]1CCCN1CCc1ccc(-c2ccc(S(C)(=O)=O)cc2)cc1` had a Ki in series [1] of 1.3 nM. For the same compound, the minimal effective dose in series [4] is 0.3 mg/kg. Moreover, the Tmax in series [5] came to 240 min. In series [6], this compound displayed a Cmax of 218 ng/mL. In [7], this compound had a half-life of 216 min. In series [8], this compound gave a Vdss of 19.8 L/kg. In [9], this compound showed a bioavailability of 100%. Further, the Kp in [10] was found to be 3.03.

As to `CCCS(=O)(=O)c1ccc(-c2ccc(CCN3CCC[C@H]3C)cc2)cc1`, the affinity in [1], expressed as Ki, was 0.6 nM. In addition, in series [4], the minimal effective dose was 0.3 mg/kg. Besides, the results for the Tmax in [16] and in series [17] were 6 min and 180 min, respectively. Moreover, the Cmax in series [18] was found to be 6 ng/mL; in series [19], 449 ng/mL. The compound further had a half-life in series [20] of 18 min. Further, in series [21], the Vdss worked out at 5.9 L/kg. The bioavailability in series [22] was < 0.1%. Besides, the BPR in series [23] was found to be 0.7.

In [1], `C[C@@H]1CCCN1CCc1ccc(-c2ccc(S(=O)(=O)CC3CCOCC3)cc2)cc1` showed a Ki of 0.17 nM. For the same compound, in series [4], the minimal effective dose amounted to 0.3 mg/kg.
